Only some compounds are listed: those with a hit (about 5.4% of all), similar ones and a draw of the others.
Mdm2-MdmX inh – inhibitors of human Mdm2/MdmX interaction. SaOS-2 split-luciferase Mdm2/MdmX complementation, luminescence. AID 485346. inhibition, % at 8 µM. actives 3% (n = 330,000);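 active = inhibition of at least 50% at 8 µM in the primary screen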
Target sequence (O15151 whole entry, looked up): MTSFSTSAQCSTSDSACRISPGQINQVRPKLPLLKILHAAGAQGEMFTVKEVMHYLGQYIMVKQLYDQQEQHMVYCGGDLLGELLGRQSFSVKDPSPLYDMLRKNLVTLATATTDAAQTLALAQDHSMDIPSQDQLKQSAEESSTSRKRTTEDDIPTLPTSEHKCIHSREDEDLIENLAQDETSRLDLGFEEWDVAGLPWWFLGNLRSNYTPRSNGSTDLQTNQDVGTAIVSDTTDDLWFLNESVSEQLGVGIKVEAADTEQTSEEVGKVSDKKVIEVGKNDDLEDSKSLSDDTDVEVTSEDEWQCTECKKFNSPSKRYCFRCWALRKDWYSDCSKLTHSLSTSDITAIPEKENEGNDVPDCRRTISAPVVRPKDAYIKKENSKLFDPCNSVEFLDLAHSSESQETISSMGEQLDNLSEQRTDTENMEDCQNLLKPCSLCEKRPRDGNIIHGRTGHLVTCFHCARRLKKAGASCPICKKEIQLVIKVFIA
Target sequence (Q00987 whole entry, looked up): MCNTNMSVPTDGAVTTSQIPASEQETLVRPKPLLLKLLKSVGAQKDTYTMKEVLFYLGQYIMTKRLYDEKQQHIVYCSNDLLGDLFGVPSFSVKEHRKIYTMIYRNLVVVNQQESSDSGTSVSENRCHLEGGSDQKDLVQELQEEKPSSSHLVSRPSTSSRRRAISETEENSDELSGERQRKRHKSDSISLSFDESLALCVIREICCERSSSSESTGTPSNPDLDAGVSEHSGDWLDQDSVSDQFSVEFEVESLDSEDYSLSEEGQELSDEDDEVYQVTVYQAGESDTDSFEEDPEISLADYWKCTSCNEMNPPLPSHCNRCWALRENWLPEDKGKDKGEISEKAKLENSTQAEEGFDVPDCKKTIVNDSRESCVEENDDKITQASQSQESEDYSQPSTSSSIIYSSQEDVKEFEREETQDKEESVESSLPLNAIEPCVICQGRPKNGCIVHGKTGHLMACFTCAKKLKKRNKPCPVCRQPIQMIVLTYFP
T cruzi inh – blocks replication of Trypanosoma cruzi. inhibition, % (test concentration not listed). actives 1.4% (n = 300,000). T. cruzi beta-gal in NIH3T3, luminescence, 90 h;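 active = mean inhibition across valid replicates above about 55%, limit read from the data; inconclusive = mean below that limit but half or more replicates reach it; inactive = mean below it, under half of replicates reach it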;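 also: signal also drops with host cell toxicity which is not excluded here; 0% = plate median of DMSO wells and 100% = zero luminescence signal; higher percent means less beta-gal luminescence so fewer parasites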
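Test system: β-gal T. cruzi (Tulahuen C4) inside NIH/3T3 cells / Quantity: 5,000 cells/well / Measured by: luminescence from GalScreen with 0.05% NP40, read after 60 min / Medium: DMEM plus 2% FBS / Measure: parasite load inhibition, % / Reagent: Tulahuen C4 trypomastigotes, 5000/well / Schedule: co-culture of at least 90 h after 3 h attachment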
aSyn UTR inh – 5' untranslated region of α-synuclein, MLPCN primary screen; alpha-synuclein 5'UTR reporter, inhibitor activity; inhibition, % (tested at 7.5 µM); actives 0.82% (n = 300,000); AID 1813; in the data active = inhibition above about 60%; inconclusive = no clear call, values can overlap the other calls;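 also: H4 neuroglioblastoma cells stably carrying SNCA 5'UTR luciferase fusion; 0% = DMSO wells and 100% = positive control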
CSC inhib – blocks cancer stem cells; cancer stem cell-like cells viability, luminescence; inhibition, % at 7.5 µM; actives 1.1% (n = 300,000); AID 2717; in the data active = inhibition above about 75%; inconclusive = no clear call, values can overlap the other calls; tested in HMLE shEcad cells
SKKanGAS inh – blocks kanamycin growth of S. pyogenes SKKanGAS strain; inhibition, % at 7.5 µM; actives 1.3% (n = 300,000); BacTiter-Glo, 6 h;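 active = mean replicate score, as percent of positive control median, at least 50; inconclusive = mean below 50 but one replicate at or above 50; inactive = mean and every replicate below 50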;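 also: strain carries kanamycin resistance gene driven by streptokinase promoter and grows in 40 µg/ml kanamycin; loss of luminescence reflects streptokinase promoter inhibition or plain growth inhibition; 0% = median of DMSO wells and 100% = positive control at its reference dose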
* hit, by the source's call; ? = inconclusive; · = no result given; ! = a repeat was not active.

SMILES | Mdm2-MdmX inh | T cruzi inh | aSyn UTR inh | CSC inhib | SKKanGAS inh
Cc1ncc(CN2CCCC(CCC(=O)NCc3ccccc3F)C2)s1 (configuration not stated) | -1.6 | 61.0* | 5.3 | -14.7 | 5.7
Cc1ccc(S(=O)(=O)N2C[C@@H]3[C@H]4CC[C@H](C4)[C@@H]3[C@@H](C)[C@@H]2c2ccn([Si](C(C)C)(C(C)C)C(C)C)c2)cc1 | 21.8 | · | · | · | ·
COc1cccc(-c2nc(N3CCN(C)CC3)c3ccccc3n2)c1O | -7.9 | 54.6* | -165.0 | 14.0 | 5.4
O=C(NCC(c1ccco1)N1CCCC1)c1cn(-c2ccccc2)nc1-c1ccc(F)cc1 (configuration not stated) | 10.4 | · | · | · | ·
c1ccc(-c2cn(-c3ccccc3)c3[n+]2CCS3)cc1 | 18.9 | 68.1* | -3.1 | 0.2 | 1.8
CCc1cc(=S)n2c([nH]c3ccccc32)c1C#N | 10.7 | -7.8 | 16.5 | · | 35.2
COc1ccc2nc(Nc3nc(C)c(C(C)=O)s3)sc2c1 | -56.5 | 32.5 | -186.3 | 18.0 | 56.4*
COc1ccc(C(=O)Nc2cccc(/C=C/c3nc4ccccc4c(=O)[nH]3)c2)cc1 | 33.9 | 16.9 | 16.1 | 77.5* | 17.9
Cc1ccc2c(CC(=O)NC3=NCCS3)coc2c1 | 7.1 | -16.6 | -14.5 | -8.2 | 5.1
CC(C)CN1CCCC(N2CCN(c3cccc(Cl)c3)CC2)C1 (configuration not stated) | -8.8 | 65.1* | 0.1 | 55.2 | -16.7
C=CC[C@@H](CC(=O)NCCO)C(=O)N[C@@H](COC(=O)[C@@H](CC=C)CC(=O)OC(C)(C)C)Cc1c[nH]c2ccccc12 | 12.1 | · | · | · | ·
COc1cc(NC(=O)c2ccc(Cl)cc2Cl)ccc1NC(=O)c1cccs1 | -10.0 | 1.7 | -51.6 | 3.6 | 14.1
CC1(C)S[C@@H]2[C@H](NC(=O)Cc3ccccc3)C(=O)N2[C@H]1C(=O)O | 9.7 | -12.9 | 9.8 | 5.8 | 100.5*!
O=C(/C=C/c1ccc(O)cc1)c1ccc(NC2=C(N3CCCCC3)C(=O)c3ccccc3C2=O)cc1 | 48.2 | 16.6 | -34.6 | 89.8* | 12.9
C=CCOc1ccc2nc(NC(=O)OC)[nH]c2c1 | 26.3 | -1.2 | 65.9* | 51.3 | 2.4
Cc1ccccc1OCC(O)CN1CCN(C)CC1 (configuration not stated) | 13.2 | 62.9* | -17.0 | -8.7 | 8.4
O=C(CCCCCN1C(=O)[C@@H]2Cc3ccccc3CN2C1=O)Nc1ccccc1F | 12.0 | 5.7 | 0.7 | -0.7 | -5.0
O=C(Nc1cccc(S(=O)(=O)c2cccc(NC(=O)c3ccco3)c2)c1)c1ccco1 | -1.5 | 55.0* | 5.3 | 14.5 | 6.5
COc1ccc(Nc2nccc(-c3ccc(C#N)cc3)n2)cc1 | 26.5 | 19.5 | -19.9 | 2.7 | -4.1
Cc1csc2nc(CSc3nc4ccccc4o3)c(Br)n12 | -105.4 | 35.8 | -129.1 | 10.7 | 60.1*
O=C(NCc1nc2ccccc2[nH]1)C1=C[C@@H](c2ccc(C(F)(F)F)cc2)C[C@@H](OCc2ccc(CO)cc2)O1 | 27.1 | 45.9 | 12.4 | -10.3 | 26.0
NC(=O)N1c2ccccc2C=Cc2ccccc21 | 14.5 | -8.0 | -21.1 | -7.9 | 15.6
Nc1ccc(C#Cc2ccc3oc4ccccc4c(=O)c3c2)cc1 | 7.7 | 2.6 | -66.3 | 8.8 | 96.6*
Cc1cc(SCC(=O)Nc2c(C)n(C)n(-c3ccccc3)c2=O)nc2ccccc12 | 4.4 | -8.7 | 14.9 | 5.8 | 1.1
COc1ccc(Nc2nc(-c3ccccc3O)nc3ccccc23)cc1 | 24.4 | 29.5 | -5.3 | 80.6* | 21.5
SMILES | Mdm2-MdmX inh | T cruzi inh | aSyn UTR inh | CSC inhib | SKKanGAS inh
COC(=O)c1[nH]nc(C(=O)OC(C)(C)C)c1-c1ccccc1 | 17.4 | 3.5 | 18.2 | 6.6 | -5.3
O=C(N/N=C/c1ccccn1)c1ccc(NC(=O)c2cccc([N+](=O)[O-])c2)cc1 | -2.1 | -16.8 | -41.6 | 7.9 | -2.3
Cc1ccc(/C(=N/Nc2nc3ccccc3s2)C2=C(O)c3ccccc3C2=O)cc1 | 36.0 | 2.2 | -6.6 | -9.2 | 56.8*
CC1=CC(=C2C(=O)c3ccccc3C2=O)C=C(C)O1 | 19.6 | -0.4 | -128.6 | 17.6 | -9.7
COc1cccc(-c2nc(N3CCCCC3C)c3ccccc3n2)c1O (configuration not stated) | 11.4 | 26.9 | 10.5 | 50.0 | 75.7*
Cc1[nH]c(=O)[nH]c(=O)c1S(=O)(=O)Nc1cccc(C(F)(F)F)c1 | 27.7 | -7.3 | 16.3 | -2.7 | 2.5
CCOc1cc(Br)cc(/C=N/NC(=O)c2cccnc2)c1O | 18.9 | 35.2 | 12.9 | 17.1 | 55.5*
CN(CC(=O)Nc1ccccc1Cl)C(=O)COC(=O)c1ccc(Cl)nc1 | 20.8 | -4.7 | -17.6 | -11.5 | 14.4
Nc1c(C(=O)c2ccccc2)sc(Nc2ccccc2)c1S(=O)(=O)c1ccccc1 | 16.6 | 55.5* | 30.5 | -2.0 | 2.3
Cc1nc2c(C(=O)NCCC(C)C)c[nH]n2c(=O)c1Cc1ccccc1F | 12.2 | -0.9 | 5.2 | 57.7 | 92.5*
Cc1nc2c(ccc3nc(NC(=O)c4ccc5c(c4)OCCO5)sc32)s1 | 9.3 | 56.7* | -116.6 | · | 33.7
CC(C)N(C(=O)COC(=O)CCC(=O)c1cccs1)c1ccccc1 | 1.4 | · | · | -8.6 | ·
CC(NC(=O)c1ccccc1F)C12CC3CC(CC(C3)C1)C2 (configuration not stated) | 6.4 | 8.0 | 21.0 | 67.2 | 6.9
Nc1sc(-c2ccccc2)cc1C(=O)N/N=C/c1ccc(Cl)cc1 | 12.4 | 16.4 | -57.2 | · | 95.1*
O=C(NC1CCCCC1)C(c1ccncc1)N(Cc1ccccc1)C(=O)c1ccc(-c2ccccc2)[nH]1 (configuration not stated) | 35.2 | 70.3* | -13.2 | 37.9 | 28.1
Cc1ccc(CNC(=O)CCC2CCCN(Cc3ccc4cccc(F)c4n3)C2)o1 (configuration not stated) | 7.5 | 61.1* | 16.7 | 11.4 | -17.7
COCCn1c(SCc2ccc(OC)c(F)c2)nc2ccccc2c1=O | 13.9 | 75.1* | 17.5 | -4.9 | 22.2
COc1ccc(-c2csc(NC(=S)NC(=O)/C=C/c3ccco3)n2)cc1OC | · | -37.1 | 62.9* | 79.1* | 13.0
c1cn2c(NC3CCCCC3)c(-c3ccc(SC4CCCCC4)cc3)nc2cn1 | 37.1 | 48.0 | 10.7 | 125.9* | 88.8*
Oc1ccc(N2CCN(c3nc(-c4cccs4)nc4ccccc34)CC2)cc1 | 7.9 | 8.0 | 20.0 | 86.9* | 29.8
CO[C@H]1/C=C/O[C@@]2(C)Oc3c(C)c(O)c4c(O)c(c(C=NN5CCN(C)CC5)c(O)c4c3C2=O)NC(=O)/C(C)=C\C=C\[C@H](C)[C@H](O)[C@@H](C)[C@@H](O)[C@@H](C)[C@H](OC(C)=O)[C@@H]1C | -5.7 | · | · | -0.5 | ·
CCOc1ccccc1C(=O)NC(C(=O)OCC(=O)Nc1nnc(-c2ccccc2)o1)C(C)C (configuration not stated) | 9.3 | -9.5 | -19.9 | 3.4 | 60.3*
NNC(=O)/C(=C\c1ccc(Br)cc1)NC(=O)c1cccs1 | 26.9 | -35.5 | -28.8 | -3.8 | 3.5
COc1ccc(CCNC(=O)c2nnn(-c3ccccc3OC)c2N)cc1OC | 21.1 | -15.9 | -11.1 | -6.6 | -1.7
COc1ccc([N+](=O)[O-])cc1NCc1ccccc1C | 17.2 | 20.2 | 40.1 | 24.5 | -4.9
Cc1ccc(C(=O)c2cc([N+](=O)[O-])ccc2N2CCOCC2)cc1 | · | -29.4 | 92.2* | · | 4.6
Cc1ccc(S(=O)(=O)N2CCC(=O)N(C(COCc3ccc(Cl)cc3Cl)Cc3ccccc3)CC2)cc1 (configuration not stated) | 38.8 | 74.8* | 22.2 | 21.5 | 16.3

High-throughput results: PubChem, several laboratories
